Experimental data from different studies.
Lines come from different studies, so protocols differ.
Target: Calcium/calmodulin-dependent protein kinase type 1B (PNCK, Homo sapiens, UniProt Q6P2M8)

| Compound | observed | mode | technique | tested at | quantity | result |
| --- | --- | --- | --- | --- | --- | --- |
| CCc1ccccc1C(=O)Nc1n[nH]c2c(C)c(F)c(C3C(C#N)=C(C)N(C)C(C)=C3C#N)cc12 | cell-free assay | – | competition with immobilised ligand | 1 µM | remaining binding | 100% |
| Cc1ccc(C(=O)Nc2ccc(CN3CCN(C)CC3)c(C(F)(F)F)c2)cc1C#Cc1cnc2cccnn12 | cell-free assay | – | – | 23.5 nM | remaining signal | 89% |
| CN([C@@H]1CCc2c(CC(=O)O)c3ccccc3n2C1)S(=O)(=O)c1ccc(F)cc1 | cell-free assay | – | competition with immobilised ligand | 1 µM | remaining binding | 87% |
| N#CCCc1ccc2c(c1)-c1[nH]c3ccc([N+](=O)[O-])cc3c1CC(=O)N2 | cell-free assay | – | – | 0.5 µM | remaining signal | 107% |
| Cc1sc(C(=O)NC2COC2)cc1-n1cc(NC(=O)Nc2c(F)cccc2Cl)cn1 | enzyme activity | inhibitor | – | 10 µM | remaining activity | 74.1% |
| COc1cc(Cl)c(C(=O)N[C@@H](CN[C@H]2CC[C@@H](N)CC2)Cc2ccc(C#N)cc2)cc1-c1ccc(CN[C@H](C)c2ccc(C)cc2)o1 | enzyme activity | inhibitor | – | 1 µM | remaining activity | 98% |
| CN(CCCC(F)(F)F)c1nccc(-c2cnn3ncccc23)n1 | binding | – | – | 1 µM | remaining binding | 100% |
| CN1CC(Oc2cnc(C#N)cc2-c2ccn3nc(NC(=O)C4CC4)cc3c2)C1 | enzyme activity | inhibitor | – | 1 µM | inhibition | -21% |
| CC(C)(O)[C@H]1CC[C@H](Nc2ccc3ncc(-c4cccc(C(F)(F)F)c4)n3n2)CC1 | enzyme activity | inhibitor | – | 1 µM | remaining activity | 100% |
| O=C(Nc1cnn(-c2csc(C(=O)NC3COC3)c2)c1)Nc1ccccc1Cl | enzyme activity | inhibitor | – | 5 µM | remaining activity | 92.1% |
| Nc1ncnc2occ(-c3ccc(NC(=O)Nc4cc(C(F)(F)F)ccc4F)cc3)c12 | cell-free assay | – | – | 20 µM | remaining signal | 0.5% |
